The values that follow come from ChEMBL document CHEMBL4017511, “Discovery of Fragment-Derived Small Molecules for in Vivo Inhibition of Ketohexokinase (KHK)” (J Med Chem, 2017).

By Kd is commonly meant the equilibrium constant for the complex coming apart. What is called logD is lipophilicity at a set pH, counting ionised and neutral species. For orientation: Papp means the rate of passage across a membrane or cell layer, normalised by area and donor concentration. Usually fraction unbound stands for the share of the substance not bound to proteins or other matrix.

≈ marks a conversion by molar mass, not a printed value. Calls of active or inactive are those of the source. The calls are words filed in the database; no cut-off is given here.

In data set [1] the target is T1, Ketohexokinase (Homo sapiens, UniProt P50053).
T1 sequence (P50053 whole entry): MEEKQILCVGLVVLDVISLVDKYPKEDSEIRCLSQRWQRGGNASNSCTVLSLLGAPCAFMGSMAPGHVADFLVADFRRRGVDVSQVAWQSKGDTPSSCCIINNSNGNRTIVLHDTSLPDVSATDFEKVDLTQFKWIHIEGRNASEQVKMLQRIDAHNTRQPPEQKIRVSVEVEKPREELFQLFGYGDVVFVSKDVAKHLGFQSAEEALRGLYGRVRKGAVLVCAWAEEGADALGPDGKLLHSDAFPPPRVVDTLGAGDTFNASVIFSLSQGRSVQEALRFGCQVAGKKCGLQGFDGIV
The data set is described as follows: Inhibition of recombinant human N-terminal His-tagged KHK expressed in Escherichia coli BL21(DE3) using fructose as substrate incubated for 30 mins followed by ATP addition measured for 30 mins by pyruvate kinase-lactate dehydrogenase coupled enzyme assay. The method, boiled down: (§1)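 Thrombin-cleaved (His-tag removed) human or rat KHK at 10 nM, preincubated 30 min at room temperature with compound (11-point series, 2.5% DMSO). Started with 0.2 mM ATP; NADH A340 read kinetically for 30 min. IC50 from nonlinear fit of percent inhibition; mean of replicates.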

The target in data set [2] is T1, Ketohexokinase. The data set is described as follows: Binding affinity to full length recombinant human biotin-labeled KHK by SPR assay. The method, boiled down: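 Full-length biotinylated KHK captured on a streptavidin sensor (7000-8000 RU). Run buffer was 50 mM HEPES pH 7.4, 150 mM NaCl, 0.01% P20, 500 µM TCEP, 3% DMSO at 25 °C. Eleven 2-fold concentrations from 300 µM top, stop-flow with 60 s association and ≥120 s dissociation. Data double-referenced and DMSO-corrected; KD by steady-state affinity fit, n=1.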

Data set [3] has as its target T2, Ketohexokinase (Homo sapiens) (UniProt P50053).
T2 sequence (whole entry): T1 sequence (P50053 whole entry)
The data set is described as follows: Inhibition of recombinant full length human His-tagged KHK expressed in Escherichia coli BL21(DE3) using at 240 uM by 1D NMR-STD spectroscopic method. The method, boiled down:
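Full-length His-tagged human KHK (tag retained) at 5 μM in 50 mM Tris-d, 100 mM NaCl, 2 mM TCEP-d, 5% glycerol-d, pH 7.5, 298 K. AMP-PMP at 240 μM served as positive control. Saturation-transfer difference NMR used 512 scans and 3 s Gaussian on/off-resonance saturation. Binding was called from positive difference signals, with ligands assigned against each fragment's 1D 1H reference spectrum.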

Data set [4] is described as follows: Octanol/water partition coefficient, log D of the compound at pH 7.4 by shake-flask method. Type of data set: physicochemical. The method, boiled down:
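LogD measured by shake-flask octanol:water partition at pH 7.4.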

Data set [5] in a line: Apparent permeability in RRCK cells by LC-MS/MS analysis. The data set is classed as ADME, cell-based, Canis lupus familiaris, MDCKII-LE. Particulars: dog, MDCK.
Data set [6] is described as follows: Fraction unbound in human plasma at 10 uM measured at 2 to 24 hrs by equilibrium dialysis method. The data set is classed as ADME, cell-free. For orientation: In equilibrium dialysis only unbound substance equilibrates across the membrane.
Data set [7] concerns the target T3, Ketohexokinase (Rattus norvegicus, UniProt Q02974).
T3 sequence (Q02974 whole entry): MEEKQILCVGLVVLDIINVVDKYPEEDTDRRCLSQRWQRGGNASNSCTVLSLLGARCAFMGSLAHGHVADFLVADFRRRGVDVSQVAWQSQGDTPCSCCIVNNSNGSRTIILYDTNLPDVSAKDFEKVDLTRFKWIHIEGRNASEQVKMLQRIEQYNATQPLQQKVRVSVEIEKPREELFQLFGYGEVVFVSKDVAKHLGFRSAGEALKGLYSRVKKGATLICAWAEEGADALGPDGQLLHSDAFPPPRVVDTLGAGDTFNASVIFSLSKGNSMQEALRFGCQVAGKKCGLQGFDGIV
The data set is described as follows: Inhibition of recombinant rat N-terminal His-tagged KHK expressed in Escherichia coli BL21(DE3) using fructose as substrate incubated for 30 mins followed by ATP addition measured for 30 mins by pyruvate kinase-lactate dehydrogenase coupled enzyme assay. The settings on record: read-out: IC50. The method, boiled down:
as §1

Another data set relates to Rattus norvegicus. The data set is described as follows: Unbound Cmax in rat at 300 mg/kg, po. Type of data set: ADME, organism-based. Particulars: in vivo. The method, boiled down:
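Rats given 300 mg/kg orally in 0.25% HPC-SL/0.05% DOSS vehicle. Free plasma concentrations determined; mean ± SD, n = 3 per data point.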

Data set [8] in a line: Apparent clearance in human liver microsomes. Type of data set: ADME, microsome. The settings on record: read-out: CLH(app). Background: Microsomes from liver hold many membrane-bound enzymes, among them those of drug oxidation.
The nature of data set [9]: Thermodynamic solubility of compound at pH 7.4. The data set is classed as physicochemical. Particulars: buffer, read-out: Therm_solubility. The method, boiled down: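 Thermodynamic solubility determined at pH 7.4.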

Take `N#Cc1c(C(F)(F)F)cc(N2CCN(CCO)CC2)nc1N1CCCC(CO)C1` (centres undefined): the IC50 on Ketohexokinase [1] (read-out: IC50) worked out at 16.8 µM.
`Cc1c[nH]c2ncnc(N3CCC[C@@H](CO)C3)c12`: the IC50 on Ketohexokinase [1] (read-out: IC50) is 118 µM; at Ketohexokinase [1] (read-out: pIC50 (converted)), 120 µM. In addition, the Kd on Ketohexokinase [2] was found to be 20 µM. Besides, the inhibition result in data set [3] is “Active”.
For the molecule `N#Cc1cc(F)c(N)nc1Cl`, the IC50 at Ketohexokinase [1] (read-out: IC50) is over 500 µM. The Kd on Ketohexokinase [2] was found to be 103 µM. Also, the inhibition entry in data set [3] is “Active”.
Taken in the same sequence, the figures for `Cc1cc(C)c(C#N)c(N2CCOCC2)n1` were 319 µM, 62 µM and “Active”.
In data set [4], `C[C@]1(O)CCN(c2c(C#N)c(C(F)(F)F)nc3cc[nH]c23)C1` came in with a logD of 2.2. The Papp in data set [5] stood at 140 nm/s. Also, the IC50 at Ketohexokinase [1] (read-out: IC50) was determined as 0.67 µM; on Ketohexokinase [7], 0.64 µM. The free fraction (fraction unbound) at 10 µM in data set [6] was 0.032. This molecule showed a fCmax in the data set on Rattus norvegicus of 1.3 µM. Further, the microsomal CLint in data set [8] was under 8 µL/min/mg. Moreover, the solubility thermodynamic in data set [9] was 147 µM (≈ 45.6 µg/mL).
